Shown are actives, neighbours in structure and some others; about 2.6% of the full set was active somewhere.
IMP-1 inh: IMP-1 metallo-beta-lactamase inhibitors, primary screen, biochemical, epi-absorbance readout, Pseudomonas aeruginosa enzyme; metallo-beta-lactamase IMP-1 (Pseudomonas aeruginosa); purified IMP-1, nitrocefin hydrolysis, epi-absorbance fluorescence; inhibition, % at 5.6 µM; 290,000 tested, 0.45% active; AID 1556, 2009;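 active = inhibition above the mean plus 3 SD of all compounds in the same screening run, cut at about 4.5% in these data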;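 also: 0% = IMP-1 with DMSO and 100% = DMSO wells lacking enzyme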
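System: purified IMP-1; amount: IMP-1 0.2 nM before substrate addition; compound: single dose, 5.6 µM; times: 25 °C, 15 min preincubation, 25 min reaction; signal: Epi-absorbance via hydrolysed-nitrocefin quenching of white-plate fluorescence, 480/530 nm, EDTA stop; benchmarks: DMSO with and without IMP-1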
Calb FLC: C. albicans growth inhibition with fluconazole, primary screen, CaCi-2 strain, Alamar Blue fluorescence | C. albicans CaCi-2 + fluconazole, 48 h | growth inhibition, % (test concentration not listed) | 300,000 tested, 0.57% active;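 active = growth inhibition above about 58% in most replicates, limit read from the data, passing the limit was not always enough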;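 also: all wells also contain fluconazole at 8 µg/ml as a sub-toxic cotreatment; 0% = median of DMSO wells and 100% = median of geldanamycin control wells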
ARFGAP1 inhibitor: inhibitors of rat ARFGAP1 GAP activity, primary screen, biochemical, fluorescence polarization, GDP tracer. ADP-ribosylation factor GTPase-activating protein 1 (Rattus norvegicus), Q62848. Arfgap1-stimulated ARF1 GTP hydrolysis, GDP FP detection. inhibition, % at 16.5 µM. 360,000 tested, 0.26% active;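 active = inhibition above a per-plate limit, mean inhibition of low control wells plus 3 SD, cut at about 25% in these data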;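 also: 0% = DMSO wells with enzyme and 100% = wells lacking Arfgap1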
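Assay system: Rat Arfgap1 GAP domain (His6, aa 1-136), purified enzyme | Buffer or medium: HEPES 25 mM pH 7.5, NaCl 150 mM, MgCl2, DTT | Schedule: GTP hydrolysis reaction 2 h at 25 °C | Signal: FP of antibody-bound GDP Alexa 633 tracer, ex 620/em 688 nm | Measure: Percent inhibition of Arfgap1-stimulated GTP hydrolysis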
ASAP1 inh: inhibitors of human ASAP1 ArfGAP activity, primary screen, biochemical, fluorescence polarization; Arf-GAP with SH3 domain, ANK repeat and PH domain-containing protein 1 (Homo sapiens), …; ASAP1-stimulated ARF1 GTP hydrolysis, GDP FP detection; inhibition, % at 16.5 µM; 360,000 tested, 0.19% active; AID 624377, 2012; in the data active = inhibition above about 25%;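 also: 0% = vehicle with enzyme and substrate and 100% = no enzyme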
Target sequence (Q9ULH1 325-724 limits assumed): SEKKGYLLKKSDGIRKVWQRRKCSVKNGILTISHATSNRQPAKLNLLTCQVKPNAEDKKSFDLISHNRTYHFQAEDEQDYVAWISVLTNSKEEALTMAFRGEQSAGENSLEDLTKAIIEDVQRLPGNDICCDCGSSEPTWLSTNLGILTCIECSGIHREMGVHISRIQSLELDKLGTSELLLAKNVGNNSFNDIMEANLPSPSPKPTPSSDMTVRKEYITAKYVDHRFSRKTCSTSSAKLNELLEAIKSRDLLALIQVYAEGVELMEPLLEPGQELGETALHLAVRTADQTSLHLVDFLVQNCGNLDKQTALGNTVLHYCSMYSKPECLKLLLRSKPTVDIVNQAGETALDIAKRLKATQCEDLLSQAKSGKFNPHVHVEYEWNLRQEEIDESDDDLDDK
PHOSPHO1 block: PubChem AID 1565; inhibition, % at 13.3 µM; recombinant PHOSPHO1, absorbance phosphatase assay; 290,000 tested, 1.1% active; Phosphoethanolamine/phosphocholine phosphatase (Homo sapiens), Q8TCT1; in the data active = inhibition above about 60%
Target sequence (Q8TCT1 whole entry, looked up): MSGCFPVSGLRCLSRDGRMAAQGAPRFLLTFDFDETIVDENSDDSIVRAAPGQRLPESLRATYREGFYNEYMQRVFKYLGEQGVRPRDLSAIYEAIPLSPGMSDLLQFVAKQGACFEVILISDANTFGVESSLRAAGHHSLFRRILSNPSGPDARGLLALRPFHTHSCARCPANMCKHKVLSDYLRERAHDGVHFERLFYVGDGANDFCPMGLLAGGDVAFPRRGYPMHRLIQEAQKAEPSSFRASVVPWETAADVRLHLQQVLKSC
VIM-2 inhibitor: VIM-2 metallo-beta-lactamase inhibitors, primary screen, biochemical, epi-absorbance readout, Pseudomonas aeruginosa enzyme; AID 1527, 2009; purified VIM-2, nitrocefin hydrolysis, epi-absorbance fluorescence; 290,000 tested, 0.89% active; inhibition, % at 5.6 µM;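 active = inhibition above the mean of all tested compounds plus 3 SD, cutoff set per screening run, cut at about 7.5% in these data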;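 also: red hydrolysis product quenches plate fluorescence so inhibitors raise well fluorescence; 0% = enzyme with DMSO and 100% = DMSO without enzyme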
* = called active by the depositor; . = no result given.

SMILES	IMP-1 inh	Calb FLC	ARFGAP1 inhibitor	ASAP1 inh	PHOSPHO1 block	VIM-2 inhibitor
COc1cc2ccccc2cc1C(=O)Nc1sc2c(c1C(N)=O)CCN(C(C)C)C2	7.1*	-2	-1	12	48	3
COC(=O)c1ccc(CSc2nc3scc(-c4cccs4)c3c(=O)[nH]2)o1	-4	47	-2	3	72*	-5
COc1cc(/C=C2\S/C(=N/S(=O)(=O)Cc3ccccc3)NC2=O)c([N+](=O)[O-])cc1OC	-1	-3	10	14	2	-1
N#Cc1c(-c2cccnc2)c2c([nH]c1=S)CCCC2	-1	2	-8	12	74*	-2
COc1ccccc1Nc1nc(-c2sc(NC(=O)c3ccco3)nc2C)cs1	-2	-3	5	18	86*	-2
CCN1CCc2c(sc(NC(=O)c3ccc(S(=O)(=O)N4CCOCC4)cc3)c2C(N)=O)C1	-2	5	9	8	-4	3
CCN(CC)CCn1c(=S)[nH]c2cc(Cl)ccc2c1=O	-5	6	6	-19	94*	2
CCOC(=O)C1=C(Cc2ccc(OC)cc2)C(=O)c2ccccc2C1=O	-4	.	.	.	71*	1
CN(C)c1ccc(/C=N/Nc2ccc(-n3ccnc3)nn2)cc1	-2	-11	12	8	86*	8.2*
COc1ccc(C(=O)Nc2ccccc2C(=O)Nc2ccccc2C(=O)O)cc1	-6	81*	-6	-2	29	-1
c1cncc(-c2nn3c(Cn4cnc5ccccc54)nnc3s2)c1	-6	4	0	-13	69*	0
CN(C)CCNC(=O)c1ccc(CS(=O)(=O)c2c(Cl)cccc2Cl)o1	-3	2	15	6	-20	-5
CCOC(=O)c1cnc(SCC(=O)Nc2sc(C)c(C)c2C#N)nc1N	-2	-2	7	6	92*	-2
NC(=O)C1CCN(C(=O)CCc2nc3ccccc3c(=O)[nH]2)CC1	-1	1	-2	2	12	0
COc1cc(-c2coc3c(C(=O)NCc4cccc(Cl)c4)cccc23)ccc1O	.	.	17	17	.	.
CCOc1ccc(Nc2nc(NCC3CCCO3)c3ccccc3n2)cc1 (configuration not stated)	-1	99*	7	-6	-15	1
Cc1sc(-c2ccncc2)nc1OC(=O)c1ccc(Cl)cc1	-1	-1	3	-4	10	-2
CCOc1ccc(/C=N/OCC(=O)Nc2ccc3c(c2)OCO3)cc1	-4	100*	-8	-9	-10	-2
c1ccc2oc(SCc3cn4ccsc4n3)nc2c1	-8	5	10	0	30	-1
CCOC(=O)/C(C#N)=C/c1cccc([N+](=O)[O-])c1	-3	1	20	2	64*	-3
CCc1cc2c(nc1CC)CCCN2S(=O)(=O)c1ccccc1C	.	.	9	-7	.	.
O=C(NN1C(=O)C2C3C=CC(C3)C2C1=O)c1ccccc1 (configuration not stated)	-3	-3	-14	-2	50	-3
S=C(NN=C1CCCCC1=NNC(=S)N1CCOCC1)N1CCOCC1	.	.	1	3	.	.
COc1cc2cccc(OC)c(=O)c2c(O)c1OC	-2	35	-4	-9	-7	1
COc1ccc(NC(=O)Cn2nnc(-c3ccccc3NC(=O)c3ccco3)n2)cc1	-4	4	13	-1	-1	-2
SMILES	IMP-1 inh	Calb FLC	ARFGAP1 inhibitor	ASAP1 inh	PHOSPHO1 block	VIM-2 inhibitor
Cc1ccccc1Cn1c(C)cc(C)c(C#N)c1=O	4.5*	-15	-2	-7	28	-2
Clc1ccc(C2=Nn3c(nnc3-c3n[nH]c4c3CCC4)SC2)cc1	-4	-2	16	-7	73*	2
CCOc1ccc(CN(C)C(=O)c2cccc(S(=O)(=O)Nc3ccccc3OC)c2)cc1OC	.	.	-4	-1	.	.
S=C(Nc1ccc(Cl)cc1)Nc1ccc2c(c1)OCCO2	-1	81*	2	-5	27	-2
COC(=O)C1=C(C)N(Cc2cccc(C(F)(F)F)c2)C(=NCc2ccc(OC)cc2)NC1c1ccccc1C(F)(F)F (configuration not stated)	.	.	8	3	.	.
CC(=O)OCC12COC3c4ccccc4OC(C)(CC1C)C3C2C (configuration not stated)	-3	106*	5	19	15	-3
CN(C)c1ccc(-c2n(C)c3ccccc3[n+]2C)cc1	-1	102*	14	10	8	0
CCC(C)(C)NC(=O)C1CCCN(S(=O)(=O)c2ccc3c(c2)CC(C)N3C(=O)C2CC2)C1 (configuration not stated)	-1	-4	19	6	63*	-1
O=S(=O)(NCCc1cccs1)c1ccc(Br)cc1	5.5*	44	-10	1	32	1
CCOc1cc2c(C#N)c(N3CCCC3)nc(N)c2c(N)n1	.	10	1	10	.	.
CCOc1cc(N2CCOCC2)c(OCC)cc1NC(=O)[C@H](C)N1C(=O)C2CC=CCC2C1=O (some centres not stated)	0	-3	4	-8	63*	2
OC1(C#Cc2c(-c3ccsc3)sc3ccccc23)CCCCC1	.	.	6	-4	.	.
Cc1nc(NCc2ccccc2)sc1C(=O)Nc1ccccc1	-1	4	-4	-4	68*	-1
COC(=O)[C@]12CCCCC=C1N(CCc1ccc(OC)c(OC)c1)C(=O)[C@H](CC(=O)N1CCOCC1)C2	.	.	5	2	.	.
Cc1ccc(C(C[N+](=O)[O-])c2c(N)n(C)c(=O)n(C)c2=O)cc1 (configuration not stated)	-2	-8	-1	-3	38	-2
C#CCN1CC(COc2ccccc2)Oc2cccc(Oc3ccc(SC)c(C)c3)c2S1(=O)=O (configuration not stated)	.	.	-10	2	.	.
O=C1C(NS(=O)(=O)c2cccs2)=C(N2CCN(c3ccccc3)CC2)C(=O)c2ccccc21	-4	25	-8	4	76*	-5
Cc1cnc(NC(=O)c2cccs2)s1	-2	-1	-6	-13	46	-2
CC(=O)N1c2ccc(S(=O)(=O)N(C)CC(=O)Nc3cccc(C)c3)cc2CC1C (configuration not stated)	-3	-4	-5	-4	1	-8
C=CCN(C(=O)Cc1cccs1)c1nc(-c2ccc(S(C)(=O)=O)cc2)cs1	5.3*	14	5	4	22	1

Compound activity deposited in PubChem by several laboratories.
